Measured values of several laboratories.
Compare with care: the assays were run in different laboratories.
Read-out: cell growth or viability

| SMILES | cell line | technique | time | CC50 [µM] |
| --- | --- | --- | --- | --- |
| CN(C)c1ccc(C(=C2C=CC(=[N+](C)C)C=C2)c2ccc(N(C)C)cc2)cc1 | J774 | ATP luminescence | 72 h | 4.91 |
| N#Cc1nc(-c2ccccc2)oc1N1CCCC1CO (stereo not drawn) | HFF | ATP luminescence | – | > 150 |
| Nc1nc2c(ncn2COCCO)c(=O)[nH]1 | HFF | ATP luminescence | 14 days | > 150 |
| O=C1c2ccccc2C(c2ccccc2F)C(=O)N1O (stereo not drawn) | HFF | MTS | 7 days | 26 |
| NCCCCNC(=O)CN1C(=O)Cc2c([nH]c3ccc(Br)cc23)-c2ccc(Cl)cc21 | J774 | WST-1 | 24 h | ≥ 100 |
| O=c1[nH]c2sc(-c3ccc(Cl)cc3)cc2c(=O)n1O | HFF | MTS | 7 days | > 50 |
| O=C(CN1C(=O)Cc2c([nH]c3ccc(Br)cc23)-c2ccc(Cl)cc21)NCCN1CCNCC1 | J774 | WST-1 | 24 h | ≥ 100 |
| O=S(=O)(c1ccc(Cl)cc1)c1nc(-c2ccccc2)oc1S(=O)(=O)c1ccc(Cl)cc1 | HFF | ATP luminescence | – | 86.2 |
| CCN(CC)CCNC(=O)CN1C(=O)Cc2c([nH]c3ccc(Br)cc23)-c2ccc(Cl)cc21 | J774 | WST-1 | 24 h | ≤ 10 |
| O=c1[nH]c2cc(-c3ccccc3)ccc2c(=O)n1O | HFF | MTS | 7 days | 29 |
| CNC(=O)CN1C(=O)Cc2c([nH]c3ccc(Br)cc23)-c2ccc(Cl)cc21 | J774 | WST-1 | 24 h | ≤ 100 |
| CC1CCCN(S(=O)(=O)c2nc(-c3ccc(Br)cc3)oc2-c2ccc(Cl)cc2)C1 (stereo not drawn) | HFF | ATP luminescence | – | 41.9 |
